Columns and labels:
1A9/ptx-10 [1] = test: Relative resistance, IC50 for 1A9-PTX10 F-beta-270V mutant/IC50 for 1A9; assay type: functional, Homo sapiens
Tubulin (Homo sapiens) = Tubulin (Homo sapiens) (UniProt P68371+Q9H4B7+P0DPH7+P68366+Q13509+Q71U36+P04350+Q3ZCM7+P07437+P68363+Q9BQE3+Q6PEY2+Q13885+Q9BVA1+Q9BUF5); test: Induction of GTP-tubulin polymerization; assay type: protein-complex assay
How it was run: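 ED50 for induction of tubulin assembly, read by light scattering at 350 nm or by fluorescence in a 96-well format. GTP-tubulin was used unless otherwise stated. Some samples were run with GDP-tubulin and normalized to the GTP-tubulin scale. Some values are single determinations.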

1A9 [2] = test: Relative resistance, IC50 for 1A9-A8 A8 T-beta-274I mutant/IC50 for 1A9; assay type: functional, Homo sapiens
PC-3 = test: Cytotoxicity against PC3 cell line by MTT assay; assay type: cell-based; conditions: Homo sapiens
1A9/ptx-10 [3] = test: Inhibition of growth in paclitaxel resistant 1A9-PTX10 F-beta-270V mutant cell line after 72 hrs by SRB assay; assay type: functional, cell-based; conditions: Homo sapiens, 1A9/ptx-10, 72 h
A2780 = test: Cytotoxicity against A2780 cell line; assay type: cell-based; conditions: Homo sapiens
[4] = Inhibition of growth in epothilone A resistant 1A9-A8 T-beta-274I mutant cell line after 72 hrs by SRB assay; assay type: functional, cell-based; conditions: Homo sapiens, 1A9, 72 h
1A9 [5] = test: Inhibition of growth in 1A9 cell line after 72 hrs; assay type: functional, cell-based; conditions: Homo sapiens, 1A9, 72 h

Row | Structure (SMILES) | ED50 (Tubulin (Homo sapiens)) | Ratio IC50 (1A9/ptx-10 [1]) | Ratio IC50 (1A9 [2]) | IC50 (PC-3) | IC50 (1A9/ptx-10 [3]) | IC50 (A2780) | IC50 [4] | IC50 (1A9 [5])
1 | CC(=O)O[C@H]1C(=O)[C@@]2(C)[C@@H]3[C@H](OC(=O)c4ccccc4)[C@]4(O)C[C@H](OC(=O)[C@H](O)[C@@H](NC(=O)c5ccccc5)c5ccccc5CCCC(=O)O[C@]35CO[C@@H]5C[C@@H]2O)C(C)=C1C4(C)C | 210 nM | 12 | 6.3 | 2.4 nM | 1.03 nM | 0.5 nM | 0.44 nM | 0.07 nM
2 | CC(=O)O[C@H]1C(=O)[C@@]2(C)[C@@H]3[C@H](OC(=O)c4ccccc4)[C@]4(O)C[C@H](OC(=O)[C@H](O)[C@@H](NC(=O)c5ccccc5)c5ccccc5OCCCC(=O)O[C@]35CO[C@@H]5C[C@@H]2O)C(C)=C1C4(C)C | 830 nM | 1.8 | 3.5 | 50 nM | 35.9 nM | 18.5 nM | 66.5 nM | 18.9 nM
3 | CC(=O)O[C@H]1C(=O)[C@]2(C)C(O)C[C@H]3OC[C@]34OC(=O)/C=C\Cc3ccccc3[C@H](NC(=O)c3ccccc3)[C@@H](O)C(=O)O[C@H]3C[C@@](O)([C@@H](OC(=O)c5ccccc5)[C@H]42)C(C)(C)C1=C3C (stereo not given in full) | 300 nM | 1.8 | 0.84 | 2.5 nM | 0.13 nM | 0.3 nM | 0.27 nM | 0.32 nM
4 | CC(=O)O[C@H]1C(=O)[C@@]2(C)[C@@H]3[C@H](OC(=O)c4ccccc4)[C@]4(O)C[C@H](OC(=O)[C@H](O)[C@@H](NC(=O)c5ccccc5)c5cccc(c5)OC/C=C/CCC(=O)O[C@]35CO[C@@H]5C[C@@H]2O)C(C)=C1C4(C)C | – | 6.3 | >12 | – | 196 nM | 650 nM | > 300 nM | 24.6 nM

The next lines start with results.

Row | ED50 (Tubulin (Homo sapiens)) | Structure (SMILES) | Ratio IC50 (1A9/ptx-10 [1]) | Ratio IC50 (1A9 [2]) | IC50 (PC-3) | IC50 (1A9/ptx-10 [3]) | IC50 (A2780) | IC50 [4] | IC50 (1A9 [5])
5 | 670 nM | CC(=O)O[C@H]1C(=O)[C@@]2(C)[C@@H]3[C@H](OC(=O)c4ccccc4)[C@]4(O)C[C@H](OC(=O)[C@H](O)[C@@H](NC(=O)c5ccccc5)c5ccccc5OCC/C=C/C(=O)O[C@]35CO[C@@H]5C[C@@H]2O)C(C)=C1C4(C)C | 9.2 | 3.8 | 16 nM | 157 nM | 20 nM | 46.4 nM | 12.2 nM
6 | 1600 nM | CC(=O)O[C@H]1C(=O)[C@@]2(C)[C@@H]3[C@H](OC(=O)c4ccccc4)[C@]4(O)C[C@H](OC(=O)[C@H](O)[C@@H](NC(=O)c5ccccc5)c5cccc(c5)/C=C/CCC(=O)O[C@]35CO[C@@H]5C[C@@H]2O)C(C)=C1C4(C)C | 21 | >23 | 34 nM | 157 nM | 680 nM | > 300 nM | 12.9 nM
7 | 280 nM | CC(=O)O[C@H]1C(=O)[C@@]2(C)[C@@H]3[C@H](OC(=O)c4ccccc4)[C@]4(O)C[C@H](OC(=O)[C@H](O)[C@@H](NC(=O)c5ccccc5)c5ccccc5OC/C=C\C(=O)O[C@]35CO[C@@H]5C[C@@H]2O)C(C)=C1C4(C)C | 17 | 3.8 | 15 nM | 126 nM | 14.5 nM | 26.5 nM | 7 nM
8 | 490 nM | C=CCCC(=O)O[C@@]12CO[C@@H]1C[C@H](O)[C@@]1(C)C(=O)[C@H](OC(C)=O)C3=C(C)[C@@H](OC(=O)[C@H](O)[C@@H](NC(=O)c4ccccc4)c4cccc(C=C)c4)C[C@@](O)([C@@H](OC(=O)c4ccccc4)[C@H]21)C3(C)C | 5.5 | 10 | 55 nM | 42 nM | 350 nM | 137 nM | 13.7 nM
9 | 420 nM | C=CCCC(=O)O[C@@]12CO[C@@H]1C[C@H](O)[C@@]1(C)C(=O)[C@H](OC(C)=O)C3=C(C)[C@@H](OC(=O)[C@H](O)[C@@H](NC(=O)c4ccccc4)c4ccccc4OCC=C)C[C@@](O)([C@@H](OC(=O)c4ccccc4)[C@H]21)C3(C)C | 18 | 82 | 128 nM | 65 nM | 770 nM | 148 nM | 1.8 nM
